Data taken from article PMC4938767 (Structure (London, England : 1993), 2016).

Assays:
[1] = tested on: substrate polypeptide MKAV24; type: biochemical; settings: for Wild-type efficiency (%): catalytic efficiency relative to hNaa60 WT; for Kcat/Km: hNaa60 variant, substrate peptide MKAV24, 50 mM HEPES pH 7.5, 100 mM NaCl, 2 mM EDTA, DTNB, 412 nm; for catalytic efficiency (in words): β3–β4 loop contact mutants; for reduction in catalytic efficiency: substrate MKAV24, compared to hNaa60 WT; for change in Km (in words): substrate MKAV24, vs hNaa60 WT
Summary of the method: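 Purified hNaa60 variants (His-SUMO tag cleaved, nickel-purified) with peptide and Ac-CoA in assay buffer, quenched with 3.2 M guanidinium-HCl/100 mM sodium phosphate pH 6.8. CoA detected with DTNB (2 mM final) at 412 nm, negative-control background subtracted. Thiophenolate quantified with ε = 13.7 × 103 M−1 cm−1. Rates taken in the linear phase and fitted for kinetic constants.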

[2] = DSF / purification stability of hNaa60 point mutants; settings: for initial fluorescence (in words): vs hNaa60 WT; for stability on purification (in words): data not shown
hNaa60 1–184 = assay: Size-exclusion chromatography, dimer to monomer transition; design: species or system human; settings: with Ac-CoA
[3] = tested on: N-terminal acetyltransferase Naa50; settings: ref Evjenth et al., 2012; cited from earlier work
other acetyltransferases = settings: ref De Angelis et al., 1998; Thompson et al., 2001; cited from earlier work

**Q.** With “D81A: hNaa60 point mutant, β3–β4 loop contact” as the compound, how does the “Wild-type efficiency (%)” value ([1]; substrate MKAV24) read?
**A.** 136.9%

**Q.** What about the Kcat/Km [1] of the same compound?
**A.** 518 M⁻¹ s⁻¹

**Q.** And the “catalytic efficiency (in words)” value ([1]; substrate MKAV24)?
**A.** modest overall effect on catalytic efficiency

**Q.** And the “destabilization compared to hNaa60 WT (in words)” value ([2]; DSF)?
**A.** clearly destabilized compared to hNaa60 WT

**Q.** What about the “initial fluorescence (in words)” value ([2]; DSF) of the same compound?
**A.** higher initial fluorescence

**Q.** For `CC(=O)SCCNC(=O)CCNC(=O)[C@H](O)C(C)(C)COP(=O)(O)OP(=O)(O)OC[C@H]1O[C@@H](n2cnc3c(N)ncnc32)[C@H](O)[C@@H]1OP(=O)(O)O` [Ac-CoA, acetyl CoA], which “elution of hNaa60 1–184 (oligomeric state, in words)” value (hNaa60 1–184) is on record?
**A.** elutes at a column volume corresponding to twice the theoretical size of the enzyme

**Q.** Which results are given for “Y165F: hNaa60 point mutant, peptide anchoring residue”?
**A.** Wild-type efficiency (%) ([1]; substrate MKAV24): 24.4%; Kcat/Km [1]: 90 M⁻¹ s⁻¹; reduction in catalytic efficiency [1]: approximately 4 fold

**Q.** For WT: wild-type hNaa60 enzyme, which “Wild-type efficiency (%)” value ([1]; substrate MKAV24) is on record?
**A.** 100%

**Q.** And the “melting point (apo)” value ([2]; DSF, apo hNaa60)?
**A.** 47.9 °C

**Q.** For “P35A: hNaa60 point mutant, M1p hydrophobic pocket”, which Kcat/Km [1] is on record?
**A.** 60 M⁻¹ s⁻¹

**Q.** And the “reduction in catalytic efficiency” value [1]?
**A.** ~6 fold

**Q.** And the “change in Km (in words)” value [1]?
**A.** small increase in Km

**Q.** For “Y164F: hNaa60 point mutant, β3–β4 loop contact”, which “Wild-type efficiency (%)” value ([1]; substrate MKAV24) is on record?
**A.** 154.9%

**Q.** And the Kcat/Km [1]?
**A.** 585 M⁻¹ s⁻¹

**Q.** What about the “destabilization compared to hNaa60 WT (in words)” value ([2]; DSF) of the same compound?
**A.** clearly destabilized compared to hNaa60 WT

**Q.** For “I84A: hNaa60 point mutant, β3–β4 loop contact”, which “Wild-type efficiency (%)” value ([1]; substrate MKAV24) is on record?
**A.** 200.4%

**Q.** What about the Kcat/Km [1] of the same compound?
**A.** 758 M⁻¹ s⁻¹

**Q.** And the “catalytic efficiency (in words)” value ([1]; substrate MKAV24)?
**A.** modest overall effect on catalytic efficiency

**Q.** What about the “destabilization compared to hNaa60 WT (in words)” value ([2]; DSF) of the same compound?
**A.** clearly destabilized compared to hNaa60 WT

**Q.** What about the “initial fluorescence (in words)” value ([2]; DSF) of the same compound?
**A.** higher initial fluorescence

**Q.** For “H138F: hNaa60 point mutant, catalytic residue”, which “stability on purification (in words)” value [2] is on record?
**A.** unstable and could not be purified

**Q.** Which “Wild-type efficiency (%)” value ([1]; substrate MKAV24) does the source give for “I167A: hNaa60 point mutant, M1p hydrophobic pocket” here?
**A.** 33.3%

**Q.** And the Kcat/Km [1]?
**A.** 123 M⁻¹ s⁻¹

**Q.** What about the “reduction in catalytic efficiency” value [1] of the same compound?
**A.** ~3 fold

**Q.** What about the “change in Km (in words)” value [1] of the same compound?
**A.** small increase in Km

**Q.** Which Kcat/Km [1] does the source give for “I36A: hNaa60 point mutant, M1p hydrophobic pocket” here?
**A.** 60 M⁻¹ s⁻¹

**Q.** What about the “reduction in catalytic efficiency” value [1] of the same compound?
**A.** ~6 fold

**Q.** And the “change in Km (in words)” value [1]?
**A.** small increase in Km

**Q.** And the “destabilization compared to hNaa60 WT (in words)” value ([2]; DSF)?
**A.** did not show any signs of destabilization

**Q.** With “Y97F: hNaa60 point mutant, catalytic residue” as the compound, how does the “Wild-type efficiency (%)” value ([1]; substrate MKAV24) read?
**A.** <10%

**Q.** And the “catalytic activity (in words)” value ([1]; substrate MKAV24)?
**A.** complete loss of catalytic activity

**Q.** Which “Wild-type efficiency (%)” value ([1]; substrate MKAV24) does the source give for “Y164A: hNaa60 point mutant, β3–β4 loop contact” here?
**A.** 141.7%

**Q.** And the Kcat/Km [1]?
**A.** 535 M⁻¹ s⁻¹

**Q.** Which “Wild-type efficiency (%)” value ([1]; substrate MKAV24) does the source give for “L140A: hNaa60 point mutant, M1p hydrophobic pocket” here?
**A.** 56.0%

**Q.** What about the Kcat/Km [1] of the same compound?
**A.** 210 M⁻¹ s⁻¹

**Q.** What about the “catalytic efficiency (kcat/Km) as fold of hNaa60 WT” value ([1]; substrate MKAV24) of the same compound?
**A.** approximately 0.5 fold

**Q.** With “H138A: hNaa60 point mutant, catalytic residue” as the compound, how does the “stability on purification (in words)” value [2] read?
**A.** unstable and could not be purified

**Q.** For `CCNC(=O)CCNC(=O)[C@H](O)C(C)(C)COP(=O)(O)OP(=O)(O)OC[C@H]1O[C@@H](n2cnc3c(N)ncnc32)[C@H](O)[C@@H]1OP(=O)(O)O` [desulfoCoA], which “inhibitor type (Naa50)” value [3] is on record?
**A.** competitive inhibitor

**Q.** What about the “inhibitor type (other acetyltransferases)” value (other acetyltransferases) of the same compound?
**A.** competitive inhibitor

**Q.** With “Y38A: hNaa60 point mutant, peptide anchoring residue” as the compound, how does the “Wild-type efficiency (%)” value ([1]; substrate MKAV24) read?
**A.** <10%

**Q.** And the “catalytic activity (in words)” value ([1]; substrate MKAV24)?
**A.** complete loss of catalytic activity

**Q.** Which “Wild-type efficiency (%)” value ([1]; substrate MKAV24) does the source give for P35A/I36A/I167A: hNaa60 triple mutant here?
**A.** <10%

**Q.** What about the “catalytic activity (in words)” value ([1]; substrate MKAV24) of the same compound?
**A.** not able to detect any catalytic activity
